TCR-CD3 inh: inhibitors of human TCR-CD3 interaction, primary screen, biochemical, fluorescence, TAMRA-labeled TCR probe | AID 651800, 2012 | T-cell receptor (TCR) | 0.37% of 360,000 active | inhibition, % at 9.4 µM; in the data active = inhibition above about 19%;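 note: recombinant mutant TCR 2C K166C tagged with TAMRA read by polarization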
HTRA1 inhibitor: HTRA1 serine protease inhibitors, primary screen, biochemical, fluorescence polarization, HTS | inhibition, % at 5.96 µM | recombinant HTRA1, FP-rhodamine activity-based probe | 0.5% of 340,000 active | Q92743 | AID 504803, 2011; in the data active = inhibition above about 36%
ABHD4 inh: ABHD4 inhibitors, primary screen, biochemical, fluorescence polarization, mouse. purified mABHD4, FP-Rh probe fluorescence polarization. inhibition, % at 8.92 µM. 0.54% of 370,000 active;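 active = inhibition exceeding the mean over every tested compound plus 3 SD, cut at about 30% in these data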
Target sequence (Q8VD66 whole entry, looked up): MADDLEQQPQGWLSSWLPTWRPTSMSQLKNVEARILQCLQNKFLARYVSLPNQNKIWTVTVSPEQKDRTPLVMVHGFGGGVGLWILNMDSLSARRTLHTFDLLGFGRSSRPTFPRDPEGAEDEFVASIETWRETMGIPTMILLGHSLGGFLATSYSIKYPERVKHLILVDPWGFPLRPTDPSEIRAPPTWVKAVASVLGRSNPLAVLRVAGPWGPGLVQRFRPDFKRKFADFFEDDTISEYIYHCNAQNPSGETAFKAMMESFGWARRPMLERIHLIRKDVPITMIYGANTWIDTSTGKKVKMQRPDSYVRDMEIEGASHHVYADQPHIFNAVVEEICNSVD
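Assay system: mouse ABHD4 enzyme, wild type / Also added: fluorescent activity-based probe FP-Rh / Doses: single nominal dose of 8.92 µM, 0.89% DMSO final / Timing: 45 min compound pre-incubation plus 60 min probe step, 25 °C / Signal: FP readout, ex 525 nm / em 598 nm / Control set: S159A mutant/DMSO as 100%, compound-well median as 0%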
SIAE primary: human SIAE inhibitors, primary screen, biochemical, fluorescence polarization, FP-Rh probe, 1536-well HTS | Sialate O-acetylesterase (Homo sapiens), Q9HAT2 | 0.69% of 370,000 active | inhibition, % at 9.66 µM | SIAE FP-Rh probe binding;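 active = inhibition above a cutoff: mean of compounds within the control limits plus 3 SD of those, cut at about 17% in these data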
rCAG binder: binders of r(CAG) RNA repeats, primary screen, biochemical, fluorescence; 1.3% of 370,000 active; inhibition, % at 3 µM; r(CAG) RNA repeat, TO-PRO-1 dye displacement fluorescence;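 active = inhibition above the plate cutoff, the mean of all test compounds on that plate plus 3 SD, cut at about 35% in these data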;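 note: higher means more dye released from RNA so lower well fluorescence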
Large screens that a line does not name were inactive; ! = repeats disagree. An excerpt weighted towards active compounds, which were near 2.5% of everything screened.

CCOc1ccc(S(=O)(=O)N2c3ccccc3CC2C)cc1 (stereo unspecified)	none
COc1cc(C(=O)N/N=C/c2cn(Cc3cccc(F)c3)c3ccccc23)ccc1O	SIAE primary 30
O=C(O)Cc1sc(N/N=C\c2ccccc2)nc1-c1ccccc1	rCAG binder 44.1
Cc1ccc(C(=O)NC2CCN(Cc3ccccc3)CC2)cc1S(=O)(=O)N1CCOCC1	none
COc1ccc([C@@H]2CC=C(C(=O)O)[C@H](c3ccccc3)N2S(=O)(=O)c2ccccc2C)cc1	rCAG binder 36
Cc1noc(NS(=O)(=O)c2ccc(NC(=O)CSc3nnc(-c4ccccc4)n3C3CCCCC3)cc2)c1C	rCAG binder 63.3
O=C(c1ccc(Sc2ccc(F)cc2)c([N+](=O)[O-])c1)N1CCOCC1	none
COc1ccc(CCNC(=O)C/C(C)=N/NC(=O)c2ccc(Cl)cc2Cl)cc1OC	none
Cc1cc(NS(=O)(=O)c2ccc(NC(=O)Cc3ccc([N+](=O)[O-])cc3)cc2)no1	none
CCOC(=O)N1CCC(NC(=O)CCCC(=O)O)CC1	none (no result: HTRA1 inhibitor)
O=C(CN1C2=NCCN2c2ccccc21)c1ccc2c(c1)OCO2	SIAE primary 19.5
S=C(NCCC1=CCCCC1)Nc1ccc(Cl)cc1	none
O=C(NCCO)c1ccc2nc(-c3ccco3)c(-c3ccco3)nc2c1	TCR-CD3 inh 26, ABHD4 inh 42, SIAE primary 20, rCAG binder 54
COc1ccc(S(=O)(=O)NNC(=O)C2COc3ccccc3O2)cc1[N+](=O)[O-] (stereo unspecified)	none
COc1ccc(N(CC(C)C)S(=O)(=O)c2nnc(NC(=O)c3ccco3)s2)cc1	rCAG binder 75.7
Cc1ccc(S(=O)(=O)N2[C@@H](c3ccc(C(C)(C)C)cc3)C(C(=O)O)=CC[C@H]2c2ccc(Cl)cc2)cc1	rCAG binder 89 (no result: SIAE primary)
CCOc1ccc(NC(=O)Nc2nc3ccc(S(C)(=O)=O)cc3s2)cc1	rCAG binder 38.9
COc1ccc(/C=C(\NC(=O)c2ccc(OC)c(OC)c2)C(=O)N2CCN(C)CC2)cc1	none
CC(OC(=O)c1ccc(NC(=O)CC#N)cc1)C(=O)Nc1ccc(Oc2ccccc2)cc1 (stereo unspecified)	TCR-CD3 inh 35.3
O=C(c1cccc(S(=O)(=O)N2CCCC2)c1)N1CCN(c2ccccc2)CC1	none
N#CC(C#N)=C(N)/C(C#N)=C/c1cc(O)c(O)c(O)c1	ABHD4 inh 33.1
O=c1cc(-c2ccccc2)[nH]c2ccccc12	none
COc1ccc(NC(=O)CN(C)C(=O)c2ccc(COc3ccccc3)cc2)cc1	none
CCN(C[C@H]1N[C@@](Cc2ccccc2)(C(=O)OC)[C@H]2C(=O)N(C)C(=O)[C@@H]12)S(=O)(=O)c1ccccc1	none
CC1=Nc2ccccc2/C1=C/c1sc(=S)n(-c2cccc(C(=O)O)c2)c1O	rCAG binder 72
N#CC(c1ccc(Cl)cc1)c1ccc2c(C(F)(F)F)cc(C(F)(F)F)nc2n1 (stereo unspecified)	SIAE primary 22.8
O=C(N/N=C/c1ccccn1)c1sc2ccccc2c1Cl	none
CC(C)[C@H](Nc1ccc(C(F)(F)F)cc1[N+](=O)[O-])C(=O)O	none
CC(=O)/C(C#N)=C1\NC(=O)C(Cc2ccc(C)c(Cl)c2)S1 (stereo unspecified)	none
NC(=O)Nn1c(CCC(=O)O)ccc1-c1ccc(Cl)cc1	none
COC(=O)Cc1cc(=O)n(-c2nc3ccccc3[nH]2)[nH]1	TCR-CD3 inh 22, rCAG binder 42
CCOc1cc(/C=C2\C(=O)N(CCc3ccc(OC)c(OC)c3)C(C)=C2C(=O)OC)ccc1O	none
Cc1ccc(NC(=O)CN2C(=O)N/C(=C/c3cc(C)n(-c4cccc(C(=O)O)c4)c3C)C2=O)cc1	rCAG binder 71
CC(C)(C)NC(=O)C(c1cccc2ccccc12)n1c(=O)c(-c2ccco2)nc2ccccc21 (stereo unspecified)	rCAG binder 43.7 (no result: HTRA1 inhibitor)
CCOc1cc(/C=N\NC(=O)c2ccc(NC(=O)C(C)(C)C)cc2)ccc1OC(=O)c1ccc(OC)cc1	none
COc1ccc(NS(=O)(=O)c2cccc(C(=O)N/N=C(\C)c3ccc(-n4ccnc4)cc3)c2)cc1	none
O=C(NC1CCCCC1)Oc1cc2oc(=O)sc2cc1Br	ABHD4 inh 33.5
Cc1ccc(CN2C(=O)N/C(=C\c3cccn3-c3cccc(C(=O)O)c3)C2=O)cc1	rCAG binder 47
Cc1nc(C)c(C(=O)NNS(=O)(=O)c2ccccc2)s1	none
CC(C)CCN1CCN(Cc2cccn2-c2ccc(Cl)cn2)CC1CCO (stereo unspecified)	none
O=[N+]([O-])c1ccc(NN=Cc2cccc([N+](=O)[O-])c2)cc1	none
COc1ccc(-c2csc(Nc3ccc(S(N)(=O)=O)cc3)n2)cc1	none
CCOc1ccc(N=C2NC(=O)/C(=C/C(=O)OC)S2)cc1	none
Cc1cc(OC(=O)c2c(C)cc(OC(=O)c3c(C)cc(O)cc3O)cc2O)cc(O)c1C(=O)O	rCAG binder 69
CC1(C(=O)NS(=O)(=O)c2ccccc2Cl)CCN1C(=O)C1(c2ccc(Cl)cc2)CCC1 (stereo unspecified)	rCAG binder 47.2 (no result: HTRA1 inhibitor)
CCN=C1S/C(=C/c2ccc(-c3ccc(Cl)cc3C(=O)O)o2)C(=O)N1CC	rCAG binder 55.4
CCOC(=O)c1cn(CC)c2ccc(S(=O)(=O)N3CCC(C)CC3)cc2c1=O	none
CCCCNC(=O)C1(C)CCC(=O)N1C1CC1 (stereo unspecified)	none (no result: HTRA1 inhibitor)
Cc1cccc(N2CCN(C(=O)c3cc(S(=O)(=O)N(C)C)ccc3N3CCCC3)CC2)c1C	none
CCN1CCN(c2cc(N3CCN(C(=O)c4ccco4)CC3)c3c4c(onc24)-c2ccccc2C3=O)CC1	HTRA1 inhibitor 70 (no result: TCR-CD3 inh, ABHD4 inh, SIAE primary, rCAG binder)
CCC(CC)CN1CCC(CN2CCNC(=O)C2=O)CC1	none
O=C(NC1CCCC1)c1ccc2nc(-c3ccco3)c(-c3ccco3)nc2c1	HTRA1 inhibitor 58 (no result: TCR-CD3 inh, ABHD4 inh, SIAE primary, rCAG binder)
NC(N)=N/N=C/c1ccc(OCc2ccccc2)c(OCc2ccccc2)c1	SIAE primary 25.3
COc1cc(/C=C2/C(=O)NN(c3ccc(F)cc3)C2=O)cc(Cl)c1O	none
CCOC(=O)C1CCCCN1C(=O)CCc1c(C)nc2ncnn2c1C (stereo unspecified)	none
CCC1Sc2ccccc2N(CC(=O)NCCC2=CCCCC2)C1=O (stereo unspecified)	none
CCOc1ccc(-c2nc(C#N)c(NCc3ccc4c(c3)OCO4)o2)cc1	SIAE primary 18
Cc1ccccc1C1CC(=O)Oc2cc(O)ccc21 (stereo unspecified)	HTRA1 inhibitor 53 (no result: TCR-CD3 inh, ABHD4 inh, SIAE primary, rCAG binder)
O=C1Cc2ccccc2C(=O)N1c1ccc(F)cc1Cl	none
CC1C(=O)N(Cc2cn(Cc3ccco3)nn2)CCS(=O)(=O)N1Cc1ccc(-c2ccccc2Cl)cc1 (stereo unspecified)	none (no result: HTRA1 inhibitor)
